Screening results (PubChem)
ABHD4 inh = ABHD4 inhibitors, primary screen, biochemical, fluorescence polarization, mouse; purified mABHD4, FP-Rh probe fluorescence polarization; inhibition, % at 8.92 µM; actives 0.54% (n = 370,000); AID 720543, 2013;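 active means inhibition exceeding the mean over every tested compound plus 3 SD, cut at about 30% in these data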;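 further: 0% = plate median of compound wells and 100% = S159A mutant with DMSO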
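Test system: mABHD4 protein | Buffer or medium: HEPES pH 7.0 buffer, 150 mM NaCl, 0.01% Pluronic F-127 | Probe or stimulus: FP-Rh fluorescent activity-based probe, added after compound pre-incubation | Timing: Pre-incubation 45 min, probe exposure 60 min, at 25 °C | Technique: Fluorescence polarization, excitation 525 nm, emission 598 nm, BODIPY TMR filters | Repeats: Single well per compound (singlicate)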
HTRA1 inhibitor = HTRA1 serine protease inhibitors, primary screen, biochemical, fluorescence polarization, HTS; Q92743; recombinant HTRA1, FP-rhodamine activity-based probe; inhibition, % at 5.96 µM; actives 0.5% (n = 340,000); AID 504803, 2011; in the data active means inhibition above about 36%;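 further: 0% = enzyme with DMSO and 100% = wells lacking enzyme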
TDP2 absorb = human TDP2 enzyme inhibitors, primary screen, biochemical, epi absorbance, recombinant enzyme. inhibition, % at 12.8 µM. T5PNP hydrolysis, p-nitrophenol absorbance 415 nm. actives 0.34% (n = 370,000). Tyrosyl-DNA phosphodiesterase 2 (Homo sapiens), O95551;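 active means inhibition above the mean of all tested compounds plus 3 SD, set per campaign, cut at about 25% in these data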;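 further: 0% = DMSO with enzyme and 100% = buffer with substrate but no TDP2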
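System: recombinant human TDP2 / Amount: 120 nM TDP2 per well / Also added: 5 mM T5PNP chromogenic substrate / Doses: 12.8 µM single point, 1% DMSO / Incubation: 2 h at 37 °C / Detection: p-Nitrophenol epi absorbance / Evaluation: % inhibition relative to enzyme-containing and enzyme-free wells / Repeats: singlicate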
TCR CD3 inh = inhibitors of human TCR-CD3 interaction, primary screen, biochemical, fluorescence, TAMRA-labeled TCR probe | inhibition, % at 9.4 µM | actives 0.37% (n = 360,000); in the data active means inhibition above about 19%;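 further: recombinant mutant TCR 2C K166C tagged with TAMRA read by polarization; 0% = receptor in buffer alone and 100% = receptor with positive control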
SIAE primary = human SIAE inhibitors, primary screen, biochemical, fluorescence polarization, FP-Rh probe, 1536-well HTS. Sialate O-acetylesterase (Homo sapiens), Q9HAT2. SIAE FP-Rh probe binding. inhibition, % at 9.66 µM. actives 0.69% (n = 370,000);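 active means inhibition above a cutoff: mean of compounds within the control limits plus 3 SD of those, cut at about 17% in these data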;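 further: 0% = plate median of compound wells and 100% = probe without SIAE protein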
Target sequence (Q9HAT2 whole entry, looked up): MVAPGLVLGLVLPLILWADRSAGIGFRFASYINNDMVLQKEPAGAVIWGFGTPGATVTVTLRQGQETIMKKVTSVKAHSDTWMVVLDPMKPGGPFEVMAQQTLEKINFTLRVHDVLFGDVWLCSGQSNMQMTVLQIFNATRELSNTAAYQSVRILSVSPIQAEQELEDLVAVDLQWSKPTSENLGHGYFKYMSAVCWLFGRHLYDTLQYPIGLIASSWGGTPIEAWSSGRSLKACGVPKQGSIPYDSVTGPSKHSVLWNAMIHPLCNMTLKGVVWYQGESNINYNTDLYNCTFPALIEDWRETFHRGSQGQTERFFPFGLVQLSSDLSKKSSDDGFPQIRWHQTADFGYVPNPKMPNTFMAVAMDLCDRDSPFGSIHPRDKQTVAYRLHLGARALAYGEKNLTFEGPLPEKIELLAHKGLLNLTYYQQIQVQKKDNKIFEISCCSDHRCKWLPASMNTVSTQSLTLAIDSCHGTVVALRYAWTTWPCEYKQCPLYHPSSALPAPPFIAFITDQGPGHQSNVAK
LEDGF integ inh = blockers of LEDGF/p75-dependent integrase strand transfer – biochemical, TR-FRET, high throughput, primary screen. HIV-1 integrase (with human LEDGF/p75). TR-FRET IN-LEDGF/p75 DNA integration, Eu/Cy5. inhibition, % at 3.7 µM. actives 0.64% (n = 370,000). AID 743269, 2014;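 active means inhibition above the screen-wide mean plus 3 SD, cut at about 13% in these data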;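 further: signal is the Cy5 over europium emission ratio at 671 and 618 nm; 0% = plate median of compound wells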
TDP2 confirm = human TDP2 enzyme inhibitors, retest, confirmation, biochemical, epi absorbance, recombinant enzyme; inhibition, % at 12.8 µM; actives 22% (n = 1,100); absorbance read-out; shares compounds with TDP2 absorb; in the data active means inhibition above about 25%;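 further: 0% = vehicle with enzyme and 100% = no enzyme buffer only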
The depositor's hits bear a star. In the library only some 2.2% were active in any assay of this set; here they are far more common.

Results for COC(=O)[C@]12C[C@H](CC(=O)N3CCOCC3)C(=O)N(CCC3=CCCCC3)C1=C[C@H](C(C)C)O[C@@H]2C1CC1 ?
ABHD4 inh: -2; TDP2 absorb: 8; SIAE primary: -1; LEDGF integ inh: -1

What do the screens show for `CS(=O)(=O)Nc1ccc(-c2cn3cccnc3n2)cc1`?
ABHD4 inh: 3; HTRA1 inhibitor: -5; TDP2 absorb: 26*; TCR CD3 inh: 0; SIAE primary: -5; LEDGF integ inh: -3; TDP2 confirm: 6

Results for O=C1O[C@@H](c2ccc(O)cc2)Cc2cccc(O)c21 ?
ABHD4 inh: 1; HTRA1 inhibitor: 1; TDP2 absorb: -11; TCR CD3 inh: 0; SIAE primary: 0; LEDGF integ inh: -3

How did COCN(C#N)c1nc(N(C)C)nc(N(C)C)n1 do in these assays?
ABHD4 inh: 3; HTRA1 inhibitor: 0; TDP2 absorb: 29*; TCR CD3 inh: 4; SIAE primary: 2; LEDGF integ inh: 2; TDP2 confirm: 4

What do the screens show for `COc1ccc(C)cc1NC(=O)C(NCC(O)c1ccccc1)c1ccccc1` (configuration not stated)?
ABHD4 inh: 11; HTRA1 inhibitor: -4; TDP2 absorb: 26*; TCR CD3 inh: 1; SIAE primary: 3; LEDGF integ inh: 0; TDP2 confirm: 9

Results for CCOC(=O)C1=C(C)N[C@@]2(O)c3ccccc3C(=O)[C@@]12O ?
ABHD4 inh: 4; HTRA1 inhibitor: 5; TDP2 absorb: 36*; TCR CD3 inh: 2; SIAE primary: 1; LEDGF integ inh: 2; TDP2 confirm: 29*

How did CN1c2ccccc2C(C)(C)C12C=Nc1c(ccc3ccccc13)O2 (configuration not stated) do in these assays?
ABHD4 inh: 6; HTRA1 inhibitor: 20; TDP2 absorb: 33*; TCR CD3 inh: -4; SIAE primary: 7; LEDGF integ inh: 4; TDP2 confirm: 5

How did O=C(NCC1CCCN1S(=O)(=O)c1cccs1)C(=O)Nc1cccc(F)c1 (configuration not stated) do in these assays?
ABHD4 inh: -1; HTRA1 inhibitor: -6; TDP2 absorb: 8; TCR CD3 inh: 3; SIAE primary: 0; LEDGF integ inh: 5

How did CCOc1ccc(NC(=S)Nc2cccc3cnccc23)cc1 do in these assays?
ABHD4 inh: 12; HTRA1 inhibitor: 12; TDP2 absorb: 15; TCR CD3 inh: 0; SIAE primary: 8; LEDGF integ inh: 7

Results for C[C@H]1COc2cc(N3CCCC3)ccc2S(=O)(=O)N1C ?
ABHD4 inh: 7; TDP2 absorb: -6; SIAE primary: 7; LEDGF integ inh: -1

What do the screens show for `CCCCCC(=O)N1CC2(CC(c3cccc(NC(=O)[C@@H]4CCC(=O)N4)c3)=NO2)C[C@@H]1C(N)=O` (some centres not stated)?
ABHD4 inh: 8; HTRA1 inhibitor: -1; TDP2 absorb: 1; TCR CD3 inh: 5; SIAE primary: -1; LEDGF integ inh: 2

Results for N#CC(c1ccc(N)cc1)C(CC(=O)c1ccccc1)c1ccccc1 (configuration not stated) ?
ABHD4 inh: -4; HTRA1 inhibitor: -5; TDP2 absorb: 1; TCR CD3 inh: -2; SIAE primary: -1; LEDGF integ inh: -4

Results for Cc1cccc2nc(-c3ccco3)c(Nc3ccccc3)n12 ?
ABHD4 inh: 8; HTRA1 inhibitor: -7; TDP2 absorb: -4; TCR CD3 inh: 4; SIAE primary: 6; LEDGF integ inh: -1

What do the screens show for `COc1ccc(CNC(=O)c2[nH]c(C(F)(F)F)nc2-c2ccccc2)cc1OC`?
ABHD4 inh: 1; TDP2 absorb: 3; TCR CD3 inh: 1; SIAE primary: 5; LEDGF integ inh: 5

What do the screens show for `Oc1ccc(N=Nc2ccc(Br)cc2)c(O)c1`?
ABHD4 inh: -1; HTRA1 inhibitor: 11; TDP2 absorb: 3; TCR CD3 inh: 4; SIAE primary: -3; LEDGF integ inh: -4

Results for O=C(NC1C(=O)NNC1c1ccccc1)c1ccc(F)cc1 (configuration not stated) ?
ABHD4 inh: 8; HTRA1 inhibitor: 0; TDP2 absorb: 26*; TCR CD3 inh: 1; SIAE primary: 3; LEDGF integ inh: 5; TDP2 confirm: 6

Results for Cc1ccc(O)c(/C=N/NC(=O)Cc2ccc(Cl)cc2)c1 ?
ABHD4 inh: 2; HTRA1 inhibitor: 8; TDP2 absorb: -3; TCR CD3 inh: 8; SIAE primary: 1; LEDGF integ inh: 0

What do the screens show for `O=C(Nc1cc2c3c(c1)CC(=O)N3CCC2)C1CCCCC1`?
ABHD4 inh: 6; HTRA1 inhibitor: -4; TDP2 absorb: 6; TCR CD3 inh: -2; SIAE primary: -3; LEDGF integ inh: -3

How did NS(=O)(=O)c1ccc(N=C2C(=O)Nc3ccccc32)cc1 do in these assays?
ABHD4 inh: 2; HTRA1 inhibitor: 5; TDP2 absorb: -2; TCR CD3 inh: 9; SIAE primary: -3; LEDGF integ inh: -3

What do the screens show for `O=C(Nc1c(-c2ccc3c(c2)OCO3)[nH][nH]c1=O)c1ccc2c(c1)OCO2`?
ABHD4 inh: 2; TDP2 absorb: 48*; TCR CD3 inh: 5; SIAE primary: 6; LEDGF integ inh: 8; TDP2 confirm: 67*

What do the screens show for `Cc1cc(C)c(CN2CCC(n3nccc3NC(=O)CCOc3ccccc3)CC2)cc1C`?
ABHD4 inh: -3; HTRA1 inhibitor: -7; TDP2 absorb: 5; TCR CD3 inh: 8; SIAE primary: 0; LEDGF integ inh: -3

How did Cc1[nH][nH]c(=O)c1C(c1ccc(-c2ccccc2C(=O)O)o1)c1c(C)[nH][nH]c1=O do in these assays?
ABHD4 inh: 8; HTRA1 inhibitor: 1; TDP2 absorb: 45*; TCR CD3 inh: -5; SIAE primary: 0; LEDGF integ inh: 6; TDP2 confirm: 39*

What do the screens show for `O=C(CN1C(=O)CCS(=O)(=O)c2ccccc21)NCCc1ccccc1`?
ABHD4 inh: -3; HTRA1 inhibitor: -2; TDP2 absorb: 26*; TCR CD3 inh: 5; SIAE primary: 4; LEDGF integ inh: -3; TDP2 confirm: 10

What do the screens show for `NS(=O)(=O)c1ccc(NC(=O)/C=C/c2ccco2)cc1`?
ABHD4 inh: -5; HTRA1 inhibitor: -13; TDP2 absorb: 32*; TCR CD3 inh: 11; SIAE primary: -4; LEDGF integ inh: 4; TDP2 confirm: 6
